The record followed here is ChEMBL document CHEMBL6092172, “Exploration and characterization of the antimalarial activity of cyclopropyl carboxamides that target the mitochondrial protein, cytochrome b” (Eur J Med Chem, 2024).

A word on the EC50: it is the concentration giving half of the maximal effect. One may read the CC50 as the concentration at which the toxic effect on the cells reaches its halfway point.

Activity calls are given as the source filed them. The rule behind the calls is not given here. Some results are limits rather than exact numbers.

For test [1], the system named is Plasmodium falciparum. Briefly: Antimalarial activity against asexual blood stage Plasmodium falciparum Dd2 harbouring Cyt b with I22L mutant incubated for 72 hrs by flow cytometry analysis. It is filed as functional, organism-based. As to conditions: Dd2, 72 h. Summed up: (§1)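 Asexual parasites were exposed to compound for 72 h and growth was read as SYBR green signal by flow cytometry (FACS).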
A general note: Flow cytometry measures light scatter and fluorescence of single cells or particles in a stream.

The test system of test [2] is Plasmodium falciparum. Kind of test: Effect on oxygen consumption rate in Plasmodium falciparum infected with human RBC at 5 uM by Seahorse XFe24 analyzer. The format is functional, organism-based. Summed up: (§2)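 Malate-dependent OCR of P. falciparum measured first as 5 basal timepoints. Compound (5 μM) then injected and OCR followed for 8 timepoints. TMPD (cytochrome c donor) then added for 5 timepoints, followed by NaN3 (complex IV inhibitor) for 5 timepoints. Means and SDs of 3 technical replicates.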

Test [3] concerns Plasmodium falciparum. Briefly: Antimalarial activity against asexual synchronized ring stage Plasmodium falciparum 3D7 infected with human RBC assessed as parasite arrest measured after 24 hrs by giemsa staining based microscopy analysis. It is filed as functional, organism-based. The essentials:
(§3)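 Giemsa-stained blood smears scored by microscopy for stage progression.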

In test [4] the test system is Plasmodium falciparum. Kind of test: Antimalarial activity against asexual Plasmodium falciparum Dd2 harbouring ScDHODH incubated for 72 hrs by SYBR green staining based flow cytometry analysis. The format is functional, organism-based. Conditions: Dd2, 72 h. The essentials: as §1
The subject of test [5] is Plasmodium falciparum. Briefly: Effect on oxygen consumption rate in Plasmodium falciparum infected with human RBC at 5 uM in presence of NaN3 by Seahorse XFe24 analyzer. The format is functional, organism-based. Summed up:
as §2

Test [6] deals with Plasmodium falciparum. Briefly: Effect on oxygen consumption rate in Plasmodium falciparum infected with human RBC at 5 uM in presence of TMPD by Seahorse XFe24 analyzer. It is filed as functional, organism-based. Summed up:
as §2

Test [7] concerns Plasmodium falciparum. Briefly: Antimalarial activity against asexual Plasmodium falciparum 3D7 harbouring cytb with V259L mutant at Qo site incubated for 72 hrs by SYBR green staining based flow cytometry analysis. Conditions: 3D7, 72 h.
Test [8] deals with Plasmodium falciparum. Kind of test: Antimalarial activity against asexual synchronized ring stage Plasmodium falciparum 3D7 infected with human RBC assessed as parasite arrest measured after 12 to 48 hrs by SYBR green staining based flow cytometry analysis. As to conditions: time 12-48 hrs. The format is functional, organism-based. The essentials: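 Parasitemia measured by flow cytometry of SYBR Green-stained infected RBCs; mean of three technical replicates.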

Test [9] deals with Plasmodium falciparum. Briefly: Antimalarial activity against asexual synchronized ring stage Plasmodium falciparum 3D7 infected with human RBC assessed as parasite growth inhibition measured after 48 hrs by giemsa staining based microscopy analysis. Conditions: 3D7, Erythrocyte. The format is functional, organism-based. Summed up: as §3
The test system of test [10] is Plasmodium falciparum. Kind of test: Antimalarial activity against asexual Plasmodium falciparum SB1-A6 incubated for 72 hrs by SYBR green staining based flow cytometry analysis. As to conditions: SB1-A6, 72 h. The format is functional, organism-based. Summed up: as §1
The next test concerns HepG2. Kind of test: Cytotoxicity against human HepG2 cells assessed as reduction in cell viability measured after 48 hrs by cell-titer glo assay. The format is functional. The essentials: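 HepG2 cells grown in DMEM with 10 % FCS; 1000 cells per well seeded onto a 1:2 dilution series from 50 μM (0.5 % DMSO). Incubated 48 h at 37 °C, 5 % CO2. Viability read by CellTiter-Glo and normalised to DMSO and 10 μM bortezomib controls. Value from four-parameter fit; average of ≥2 independent experiments.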

For test [11], the system named is Plasmodium falciparum. Kind of test: Antimalarial activity against asexual Plasmodium falciparum 3D7 incubated for 72 hrs by LDH assay. It is filed as functional, organism-based. As to conditions: 3D7, 72 h. Summed up:
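P. falciparum 3D7 asexual parasites exposed 72 h at 37 °C (5 % CO2, 5 % O2) to a 10-point 1-in-3 dilution series […], 0.1 % DMSO; 0.1 % DMSO and 100 nM chloroquine as controls. Plates frozen at −80 °C and thawed, then LDH read (lactate/APAD/NBT/diaphorase, Tris pH 7.5) at 650 nm after 30 min.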

Test [12] deals with Plasmodium falciparum. Briefly: Antimalarial activity against asexual compound resistant Plasmodium falciparum harbouring cyt b F264L mutant at Qo site measured after 72 hrs by LDH assay. The format is functional, organism-based. Summed up:
(§4)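 They were tested in a 72 h LDH assay: 10-point 3-fold dilutions […] in 0.1 % DMSO, with 100 nM chloroquine as the kill control. Incubation was 37 °C under 5 % CO2/5 % O2, then freeze–thaw, APAD/NBT/diaphorase mix, A650 after 30 min, and a four-parameter fit.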

Test [13] relates to Plasmodium berghei. Briefly: Antiplasmodial activity against exo-erythrocytic stage Plasmodium berghei sporozoites expressing GFP-Luc fused genes infected in human HepG2-A16-CD81 cells expressing EGFP assessed as reduction in parasite growth measured after 48 hrs by bioluminescence analysis. As to conditions: HepG2-A16-CD81, 48 h. The format is functional, organism-based. Summed up:
(§5)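 HepG2 cells pre-treated with a 10-point dilution series of compound, then infected with luciferase-expressing P. berghei sporozoites. After 48 h, exoerythrocytic form viability read by bioluminescence.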

In test [14] the test system is Plasmodium falciparum. Kind of test: Antimalarial activity against asexual blood stage Plasmodium falciparum Dd2 incubated for 72 hrs by flow cytometry analysis. Conditions: Dd2, 72 h. It is filed as functional, organism-based. The essentials: as §1
The subject of test [15] is Plasmodium falciparum. Briefly: Antimalarial activity against asexual blood stage Plasmodium falciparum Dd2-B2 assessed as parasite recrudescence by measuring minimum inoculum of resistance measured for 60 days by flow cytometry. It is filed as functional. As to conditions: time 60 day. Summed up: (§6)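 Cultures were grown in human O+ RBCs at 3 % hematocrit in AlbuMAX-supplemented RPMI-1640 at 37 °C under 5 % O2/5 % CO2/90 % N2. […] Wells were checked three times weekly by flow cytometry and smear; a well was positive at 0.3 % parasitemia with parasites seen on smear.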

Test [16] has as its system Plasmodium berghei. Kind of test: Antiplasmodial activity against liver stage Plasmodium berghei sporozoites infected in human HepG2 assessed as reduction in parasite growth measured after 48 hrs by bioluminescence analysis. It is filed as functional, organism-based. As to conditions: HepG2, 48 h. The essentials:
as §5

Test [17] relates to Plasmodium falciparum. Briefly: Antimalarial activity against asexual N-cyclopropyl-4-((cyclopropyl(2,4-dichlorobenzyl)amino)methyl)benzamide-resistant Plasmodium falciparum harbouring DHODH genome with 5 fold CNV measured after 72 hrs by LDH assay. The format is functional, organism-based. The essentials:
as §4

The test system of test [18] is Plasmodium falciparum. Briefly: Antiplasmodial activity against Plasmodium falciparum NF54 stage V gametocytes assessed as reduction in xanthurenic acid induced male gametocyte development measured after 48 hrs by fluorescence microscopic analysis. Conditions: NF54, 48 h.
Test [19] deals with Plasmodium falciparum. Briefly: Antimalarial activity against asexual synchronized ring stage Plasmodium falciparum 3D7 infected with human RBC assessed as parasite arrest at 10 times EC50 treated every 24 hrs for 120 hrs followed by compound washout and subsequent addition of RBCs measured after 28 days by parasite reduction ratio assay. The format is functional, organism-based. Summed up:
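Parasite reduction ratio assay on 3D7. […] Compound then washed out and uninfected RBCs and medium added. Regrowth measured by LDH assay after 28 days; means and SDs of 3 replicate experiments.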

For test [20], the system named is Plasmodium falciparum. Kind of test: Antimalarial activity against asexual 4-(((N-cyclopropyl-2,4,6-trimethylphenyl)sulfonamido)methyl)-N-methylbenzamide-resistant Plasmodium falciparum harbouring cyt b […] mutant at Qo site measured after 72 hrs by LDH assay. It is filed as functional, organism-based. Summed up:
as §4

In test [21] the test system is Plasmodium falciparum. Briefly: Antimalarial activity in asexual blood-stage Plasmodium falciparum Dd2-B2 infected in human O+ RBC assessed as minimum inoculum of resistance at 3 times IC90 measured for 60 days by SYBR green/Mito tracker deep red based flow cytometry analysis. The format is functional, organism-based. Conditions: time 60.0 day. The essentials: as §6

Test [22] relates to Plasmodium falciparum. Briefly: Antiplasmodial activity against Plasmodium falciparum NF54 stage V gametocytes assessed as reduction in xanthurenic acid induced female gametocyte development measured after 48 hrs by fluorescence microscopic analysis. As to conditions: NF54, 48 h.
Test [23] concerns Plasmodium falciparum. Kind of test: Antimalarial activity against asexual compound resistant Plasmodium falciparum harbouring cyt b […] mutant at Qo site measured after 72 hrs by LDH assay. It is filed as functional, organism-based. Summed up: as §4
Test [24] relates to Plasmodium falciparum. Kind of test: Antimalarial activity against asexual N-cyclopropyl-4-((cyclopropyl(2,4-dichlorobenzyl)amino)methyl)benzamide-resistant Plasmodium falciparum harbouring DHODH genome with 2 fold CNV measured after 72 hrs by LDH assay. The format is functional, organism-based. The essentials:
as §4

For `O=C1C(O)=C([C@H]2CC[C@H](c3ccc(Cl)cc3)CC2)C(=O)c2ccccc21` [ATOVAQUONE], the EC50 in the test with Plasmodium falciparum [1] was 5400 nM; in the test on Plasmodium falciparum [4] it was above 10000 nM; in the test with Plasmodium falciparum [7], 13 nM; in the test with Plasmodium falciparum [9], 11700 nM; in the test with Plasmodium falciparum [10] it was above 10000 nM. The result with Plasmodium falciparum [2], in the test with Plasmodium falciparum [3], in the test with Plasmodium falciparum [5] and in the test on Plasmodium falciparum [8] was Active. For the same compound, the outcome in the test on Plasmodium falciparum [6] was inactive.

With `Cc1cccc(CN(Cc2ccc(C(=O)NC3CC3)cc2)C2CC2)c1C`, the CC50 with HepG2 was above 40000 nM. The compound also registered an EC50 with Plasmodium falciparum [11] of 150 nM.

Turning to `CNC(=O)c1ccc(CN(C2CC2)S(=O)(=O)c2c(C)cc(C)cc2C)cc1`, the EC50 is 2100 nM in the test with Plasmodium falciparum [12]; 65 nM in the test with Plasmodium falciparum [1]; 70 nM with Plasmodium berghei [13]; 70 nM in the test on Plasmodium falciparum [14]; above 50000 nM with Plasmodium berghei [16]; 500 nM with Plasmodium falciparum [17]. Moreover, the EC50 in the test on Plasmodium falciparum [18] was 1100 nM; in the test on Plasmodium falciparum [11], 110 nM; in the test with Plasmodium falciparum [4] it was above 10000 nM; with Plasmodium falciparum [20], 283 nM; with Plasmodium falciparum [7] it was 420 nM; in the test with Plasmodium falciparum [9], 1300 nM. Further, the EC50 with Plasmodium falciparum [22] was above 25000 nM; in the test with Plasmodium falciparum [10], above 10000 nM; with Plasmodium falciparum [23], 1730 nM. Further, the CC50 in the test on HepG2 is above 40000 nM. Moreover, the figures for the Activity in the test with Plasmodium falciparum [15] and with Plasmodium falciparum [19] were >2 10^7No_unit and “Active; Compound Showed Moderate To Slow Rate Of Kill Than Pyrimethamine And Slightly Quicker Than Atq”, respectively. In addition, the outcome in the test on Plasmodium falciparum [2], with Plasmodium falciparum [3], with Plasmodium falciparum [5], in the test on Plasmodium falciparum [21] and in the test on Plasmodium falciparum [8] was Active. Moreover, in the test with Plasmodium falciparum [6], the result was inactive.

Consider `O=C(Nc1ccccc1)c1ccc(CN(Cc2ccc(Cl)cc2Cl)C2CC2)cc1`, for which the EC50 with Plasmodium falciparum [11] was determined as 1200 nM.

In the case of `CCCN(Cc1ccc(C(=O)NC2CC2)cc1)Cc1c(C)cc(C)cc1C`, in the test on Plasmodium falciparum [22], the EC50 is above 25000 nM.

In the case of `Cc1cc(Nc2ccc(S(F)(F)(F)(F)F)cc2)n2nc(C(C)(F)F)nc2n1` [DSM-265], the values for the half-maximal effective concentration (EC50) with Plasmodium falciparum [1], in the test on Plasmodium falciparum [4] and in the test with Plasmodium falciparum [10] were 8 nM, above 10000 nM and above 10000 nM, respectively. Also, the result in the test with Plasmodium falciparum [2] and with Plasmodium falciparum [6] was inactive.

As for `O=C(NC1CC1)c1ccc(CN(Cc2ccc(Cl)cc2Cl)C2CC2)cc1`, the EC50 with Plasmodium falciparum [14] is 118 nM; with Plasmodium falciparum [24], 620 nM; in the test on Plasmodium falciparum [9], 2500 nM; with Plasmodium falciparum [22], above 25000 nM. Moreover, the Activity is 1.9 10^7No_unit in the test with Plasmodium falciparum [15] and “Active; Compound Showed Moderate To Slow Rate Of Kill Than Pyrimethamine And Slightly Quicker Than Atq” in the test on Plasmodium falciparum [19]. The outcome in the test with Plasmodium falciparum [2], in the test with Plasmodium falciparum [3], in the test on Plasmodium falciparum [5], in the test with Plasmodium falciparum [21] and with Plasmodium falciparum [8] was Active. In addition, the result in the test with Plasmodium falciparum [6] was inactive.

In the case of `CC(C)CN(Cc1ccc(C(=O)NC2CC2)cc1)C1CC1`, the EC50 with Plasmodium falciparum [11] worked out at 400 nM.

In the case of `O=C(NC1CC1)c1ccc(CN(Cc2ccccc2)Cc2ccccc2)cc1`, the EC50 in the test with Plasmodium falciparum [11] stood at 590 nM.

Take `O=C(NC1CCCC1)c1ccc(CN(Cc2ccc(Cl)cc2Cl)C2CC2)cc1`: it took 1800 nM to reach a half-maximal effect with Plasmodium falciparum [11] (EC50).

On to `CN(C(=O)c1ccc(CN(Cc2ccccc2)C2CC2)cc1)C1CC1`, for which, in the test on Plasmodium falciparum [11], the 50% effective concentration (EC50) is above 10000 nM.
